Source: ChEMBL document CHEMBL5653630, “Activation of the p53-MDM4 regulatory axis defines the anti-tumour response to PRMT5 inhibition through its role in regulating cellular splicing” (Sci Rep, 2018)
The source made the active and inactive calls. The rule behind the calls is not given here.

Columns and labels:
LN-229 = test: Antiproliferative activity against human LN-229 cells assessed as cell growth inhibition incubated for 6 days by celltiter-glo assay; format: functional; details: LN-229, 144 h, time 6 day
Outline: (§1)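 Cells seeded in 384-well plates at an optimized density and held 24 h. Day 0: treated in duplicate with a 20-point two-fold series (top dose ≤29 μM, ≤0.15% DMSO) and incubated 6 days. CellTiter-Glo luminescence read at Day 0 and Day 6. Four-parameter fit. gIC50 = midpoint of the growth window between DMSO and T0. Curves required ≥1.5 population doublings.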

[1] = Antiproliferative activity against human PER-704 cells assessed as cell growth inhibition incubated for 6 days by celltiter-glo assay; format: functional; details: PER-704, 144 h, time 6 day; outline: as §1
Pfeiffer = test: Antiproliferative activity against human Pfeiffer cells assessed as cell growth inhibition incubated for 6 days by celltiter-glo assay; format: functional; details: 144 h, time 6 day; outline: as §1
RCK8 = test: Antiproliferative activity against human RCK8 cells assessed as cell growth inhibition incubated for 6 days by celltiter-glo assay; format: functional; details: RCK8, 144 h, time 6 day; outline: as §1
SU-DHL-2 = test: Antiproliferative activity against human SUDHL2 cells assessed as cell growth inhibition incubated for 6 days by celltiter-glo assay; format: functional; details: SU-DHL-2, 144 h, time 6 day; outline: as §1
SUD4 = test: Antiproliferative activity against human SU-DHL-4 cells assessed as cell growth inhibition incubated for 6 days by celltiter-glo assay; format: functional; details: SU-DHL-4, 144 h, time 6 day; outline: as §1
SU-DHL-8 = test: Antiproliferative activity against human SU-DHL-8 cells assessed as cell growth inhibition incubated for 6 days by celltiter-glo assay; format: functional; details: SU-DHL-8, 144 h, time 6 day; outline: as §1
SW780 = test: Antiproliferative activity against human SW780 cells assessed as cell growth inhibition incubated for 6 days by celltiter-glo assay; format: functional; details: SW780, 144 h, time 6 day; outline: as §1
U-2940 = test: Antiproliferative activity against human U-2940 cells assessed as cell growth inhibition incubated for 6 days by celltiter-glo assay; format: functional; details: U-2940, 144 h, time 6 day; outline: as §1
UMUC3 = test: Antiproliferative activity against human UMUC3 cells assessed as cell growth inhibition incubated for 6 days by celltiter-glo assay; format: functional; details: UMUC3, 144 h, time 6 day; outline: as §1
WSUDLCL2 = test: Antiproliferative activity against human WSUDLCL2 cells assessed as cell growth inhibition incubated for 6 days by celltiter-glo assay; format: functional; details: WSUDLCL2, 144 h, time 6 day; outline: as §1
Z-138 [2] = test: Antiproliferative activity against human Z138 cells assessed as cell growth inhibition incubated for 6 days by celltiter-glo assay; format: functional; details: Z-138, 144 h, time 6 day; outline: as §1
Rec1 = test: Induction of cell cycle arrest in human REC1 cells assessed as increase in 2n cell population measured upto 5000 nM measured for 3 days by propidium iodide staining based flow cytometric analysis; format: functional; details: time 3.0 day
Z-138 [3] = test: Antitumor activity against human Z138 cells xenografted in mouse at 25 to 50 mg/kg, po qd measured at 14 to 21 days; format: functional, organism-based; details: dose lower […], dose upper 50.0 mg/kg, time 14-21 day
EB-3 = test: Antiproliferative activity against human EB-3 cells assessed as cell growth inhibition incubated for 10 days; format: functional; details: EB-3, 240 h, time 10 day
Outline: (§2)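 Outsourced panel run in 384-well plates. Cells were grown in RPMI-1640/10% FBS or a special medium at 37°C, 5% CO2. Compound was added 24 h after seeding as a 10-point, 3.16-fold series in 0.1% DMSO. Medium was refreshed and cells re-dosed at 168 h, with a time-zero plate kept. At 240 h cells were fixed, nuclei stained and imaged. gIC50 is growth midway between untreated and time zero, from a 4-parameter fit.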

[4] = Antiproliferative activity against human CML-T1 cells assessed as cell growth inhibition incubated for 10 days; format: functional; details: CML-T1, 240 h, time 10 day
Outline: (§3)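 Cells kept in RPMI-1640 with 10% FBS, 2 mM L-alanyl-L-glutamine and 1 mM Na pyruvate (or a special medium) at 37°C, 5% CO2. Compound added 24 h after seeding, 10 concentrations in 3.16-fold dilution, 0.1% DMSO final. Medium replaced and cells re-dosed at 168 h; 240 h incubation. Nuclei fixed, dye-stained and imaged. gIC50 = growth midway between untreated and time-zero cell counts, from a 4-parameter fit.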

K562 = test: Antiproliferative activity against human K562 cells assessed as cell growth inhibition incubated for 10 days; format: functional; details: K562, 240 h, time 10 day
Outline: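 Eurofins-panel 10-day assay in 384-well plates. Cells grown in RPMI-1640 with 10% FBS, 2 mM L-alanyl-L-glutamine and 1mM Na pyruvate, or a special medium, at 37°C in 5% CO₂. Compound added 24 h after seeding, 10-point 3.16-fold series in 0.1% DMSO. Medium replaced and compound re-dosed at 168 h. Nuclei fixed and stained after 240 h, then imaged to give a relative cell count. gIC50 is the concentration giving growth midway between untreated and time-zero counts, from a 4-parameter fit.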

DK-MG = test: Antiproliferative activity against human DK-MG cells assessed as cell growth inhibition incubated for 10 days; format: functional; details: 240 h, time 10 day; outline: as §2
CCF-STTG1 = test: Antiproliferative activity against human CCF-STTG1 cells assessed as cell growth inhibition incubated for 10 days; format: functional; details: CCF-STTG1, 240 h, time 10 day; outline: as §3
HuCCT-1 = test: Antiproliferative activity against human HuCCT-1 cells assessed as cell growth inhibition incubated for 10 days; format: functional; details: HuCCT-1, 240 h, time 10 day
Outline: (§4)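 Eurofins panel, 384-well. Cells kept in RPMI-1640 with 10% FBS, 2 mM L-alanyl-L-glutamine and 1 mM Na pyruvate, or in a special medium, at 37°C under 5% CO2. Compound added 24 h after seeding as 10 concentrations in 3.16-fold steps, 0.1% DMSO final. Medium replaced and compound re-dosed at 168 h. After 240 h, cells fixed and nuclei stained for imaging. gIC50 = growth midway between untreated cells and time-zero count.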

[5] = Antiproliferative activity against human C32TG cells assessed as cell growth inhibition incubated for 10 days; format: functional; details: 240 h, time 10 day; outline: as §3
OVCAR-3 = test: Antiproliferative activity against human OVCAR-3 cells assessed as cell growth inhibition incubated for 10 days; format: functional; details: OVCAR-3, 240 h, time 10 day
Hs 766 = test: Antiproliferative activity against human Hs766T cells assessed as cell growth inhibition incubated for 10 days; format: functional; details: Hs 766, 240 h, time 10 day; outline: as §4
MES-SA = test: Antiproliferative activity against human MES-SA cells assessed as cell growth inhibition incubated for 10 days; format: functional; details: 240 h, time 10 day
SJSA-1 = test: Antiproliferative activity against human SJSA-1 cells assessed as cell growth inhibition incubated for 10 days; format: functional; details: SJSA-1, 240 h, time 10 day
639-V = test: Antiproliferative activity against human 639-V cells assessed as cell growth inhibition incubated for 10 days; format: functional; details: 240 h, time 10 day; outline: as §3
SW 962 = test: Antiproliferative activity against human SW 962 cells assessed as cell growth inhibition incubated for 10 days; format: functional; details: SW 962, 240 h, time 10 day
[6] = biological target: Protein arginine N-methyltransferase 5 (Homo sapiens) (UniProt O14744); test: Inhibition of PRMT5 in p53 knockout human Z138 cells at 1 to 100000 nM incubated for 3 to 6 days; format: cell-based; details: dose 1-100000 nM, time 3-6 day
Chain of Protein arginine N-methyltransferase 5 (Homo sapiens) (O14744 whole entry): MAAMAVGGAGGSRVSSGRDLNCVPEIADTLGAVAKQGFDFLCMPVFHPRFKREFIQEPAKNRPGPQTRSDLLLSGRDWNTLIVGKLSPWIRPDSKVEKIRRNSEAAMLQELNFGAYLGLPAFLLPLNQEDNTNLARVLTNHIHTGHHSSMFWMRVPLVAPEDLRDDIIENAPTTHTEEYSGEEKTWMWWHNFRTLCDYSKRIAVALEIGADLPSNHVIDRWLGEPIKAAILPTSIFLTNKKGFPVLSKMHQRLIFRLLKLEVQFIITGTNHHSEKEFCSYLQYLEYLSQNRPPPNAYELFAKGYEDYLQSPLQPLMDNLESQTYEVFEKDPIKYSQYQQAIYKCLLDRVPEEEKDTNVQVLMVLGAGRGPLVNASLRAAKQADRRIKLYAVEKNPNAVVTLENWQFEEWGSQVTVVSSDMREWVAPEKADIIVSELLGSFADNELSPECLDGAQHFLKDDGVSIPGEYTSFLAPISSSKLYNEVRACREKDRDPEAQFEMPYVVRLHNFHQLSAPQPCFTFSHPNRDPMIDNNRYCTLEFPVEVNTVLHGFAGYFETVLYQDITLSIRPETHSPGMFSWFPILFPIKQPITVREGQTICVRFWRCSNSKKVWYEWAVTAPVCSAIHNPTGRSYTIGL

Row | GI50 (SU-DHL-2) [nM] | GI50 (SU-DHL-8) [nM] | GI50 (SW780) [nM] | SMILES | GI50 (LN-229) [nM] | GI50 [1] [nM] | GI50 (Pfeiffer) [nM] | GI50 (RCK8) [nM] | GI50 (SUD4) [nM] | GI50 (U-2940) [nM] | GI50 (UMUC3) [nM] | GI50 (WSUDLCL2) [nM] | GI50 (Z-138 [2]) [nM] | further results
1 | 28 | 53 | 290 | CC(=O)N1CCC(Nc2cc(C(=O)NC[C@H](O)CN3CCc4ccccc4C3)ncn2)CC1 [PEMRAMETOSTAT] | 254 | 658 | 421 | 529 | 492 | 10200 | 29300 | 82 | 4 | Activity (Rec1): inactive; Activity (Z-138 [3]): Active
2 | 86 | 1220 | 451 | O=C(NC[C@H](O)CN1CCc2ccccc2C1)c1ccnc(NC2CCC2)c1 | 1150 | 375 | 352 | 2110 | 571 | 2350 | 19200 | 651 | 14 | GI50 (EB-3): 299 nM; GI50 [4]: 16.1 nM; GI50 (K562): 146 nM; GI50 (DK-MG): 89.5 nM; GI50 (CCF-STTG1): 115 nM; GI50 (HuCCT-1): 225 nM; GI50 [5]: 103 nM; GI50 (OVCAR-3): 51.4 nM; GI50 (Hs 766): 1120 nM; GI50 (MES-SA): 72 nM; GI50 (SJSA-1): 773 nM; GI50 (639-V): 342 nM; GI50 (SW 962): 203 nM; inhibition [6]: Active
